HIV Env fusion – inhibitors of HIV-1 Env-driven cell-cell fusion, primary screen, HeLa-JRFL effector, CEM21 target cells, luciferase. 360,000 compounds, 1.1% hits. inhibition, % at 12.3 µM;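 active = mean replicate inhibition score of at least 50 and every replicate individually at or above 50; inconclusive = only one of the two criteria met; inactive = mean below 50 and not all replicates reaching 50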
FGF22 binding – binders of human FGF22 protein, primary screen, FGF22 synaptogenesis inhibitor project, biophysical, thermal shift, single point. activity (Tm shift, normalised), % at 9.99 µM. recombinant FGF22 thermal shift, SYPRO orange fluorescence; percent of sucrose octasulfate shift, DMSO zero. Fibroblast growth factor 22 (Homo sapiens), Q9HCT0. 340,000 compounds, 1.5% hits;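 active = mean Tm shift, scaled 0 neutral to 100 positive control, at about 1.3% or above, every replicate too, limit read from the data; inconclusive = no clear call, values can overlap the other calls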
Target sequence (Q9HCT0 whole entry, looked up): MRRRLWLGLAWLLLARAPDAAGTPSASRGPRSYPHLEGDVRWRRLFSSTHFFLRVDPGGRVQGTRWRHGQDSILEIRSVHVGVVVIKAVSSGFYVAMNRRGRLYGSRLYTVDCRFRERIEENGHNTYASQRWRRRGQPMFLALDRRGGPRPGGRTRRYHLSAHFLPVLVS
F508del corr – F508del CFTR correction, initial screen, CFBE line, single point. activity (quench increase), % at 7.58 µM. 350,000 compounds, 0.36% hits. CFBE cells, YFP halide quenching; stimulated with forskolin plus potentiator P3; % fluorescence drop versus neutral controls;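 active = mean added fluorescence quench of at least 8% versus neutral control, with both replicates also reaching 8%; inconclusive = only one of the mean or replicate conditions met; inactive = mean below 8% and not both replicates reaching 8%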;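 also: cells transiently co-express mutant CFTR-F508del with the halide-sensitive YFP; corrector assay measuring rescue of mutant channel to the surface after 24 h compound exposure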
S100A4 inh HTS – inhibitors of S100A4-myosin IIA peptide binding, primary screen, biochemical, fluorescence polarization, TAMRA-MyoIIA peptide | Protein S100-A4 (Homo sapiens), P26447 | inhibition, % at 10.7 µM | 360,000 compounds, 0.14% hits;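 active = mean inhibition of at least 70% across replicates, with every replicate also reaching that level; inconclusive = mean inhibition reaches 70% but some replicates fall short; inactive = mean inhibition below 70%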
Target sequence (P26447 whole entry, looked up): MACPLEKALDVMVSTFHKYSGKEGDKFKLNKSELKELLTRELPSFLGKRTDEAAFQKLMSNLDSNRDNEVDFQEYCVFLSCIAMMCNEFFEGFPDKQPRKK
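System – human S100A4 monomer protein, biochemical binding assay · Buffer or medium – Calcium-containing HEPES buffer, pH 7.2 · Timing – 5 min between mix addition and reading · Also added – TAMRA-labelled myosin IIA heavy-chain peptide probe, 5 nM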
E-selectin induc – E-selectin induction in HUVECs, primary screen, imaging, HUVEC, immunofluorescence imaging, single point. P16581. normalized: neutral wells 0, TNF-alpha wells 100. activation, % at 7.58 µM. 260,000 compounds, 0.37% hits;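 active = mean E-selectin-positive cell signal at least 10% of the positive control, reached in at least 60% of replicates, without over 20% cell loss; inconclusive = no rule given, readout overlaps actives, possibly toxicity-flagged; inactive = the rest, including those meeting only one limit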
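Material: HUVEC primary endothelial cells; Amount: 3,000 cells per well; Dosing: single concentration; Medium: EGM-2 growth medium on 0.1% gelatin-coated wells; Read-out basis: percent E-selectin-positive cells; Signal: immunofluorescence imaging; Control set: TNF-alpha, DMSO.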
Each line names hits and unclear results; the compound was inactive in the other large screens; [ ] = dose if it differs, or a comment. Compounds with a hit are over-represented: about 2.7% of the library has one in this group of screens.

COC(=O)CN1CC(=O)N(c2ccccc2)C1=S	FGF22 binding 43
CCc1nnc(NS(=O)(=O)c2ccc(NC(=O)OC)cc2)s1	none (no result: FGF22 binding, F508del corr, S100A4 inh HTS, E-selectin induc)
Cc1noc(C)c1NC(=O)N(C)C[C@@H]1Oc2c(NC(=O)c3ccncc3)cccc2C(=O)N([C@@H](C)CO)C[C@H]1C	none (no result: HIV Env fusion)
O=C1N(Cc2cccc(Cl)c2)C[C@@H]2C[C@@H](c3cccn3-c3nccs3)N3CCC[C@@]123	none
CCCNC(=O)C[C@@H]1C[C@H]2c3cc(NC(=O)c4cccnc4)ccc3O[C@H]2[C@H](CO)O1	HIV Env fusion 71[16.7 µM] (no result: S100A4 inh HTS)
Cc1cccc(C)c1N1C(=O)CC(Sc2ccccc2N)C1=O (configuration not stated)	FGF22 binding 44
O=C(c1ccc(Br)cc1)c1cc([N+](=O)[O-])ccc1N1CCOCC1	F508del corr 12
Cc1nn(CC(=O)NC(C)c2ccccc2)c(=O)c2ccccc12 (configuration not stated)	none (no result: FGF22 binding, F508del corr, S100A4 inh HTS, E-selectin induc)
CCOC(=O)NC(=O)CSc1nnc(C2CC2)n1Cc1ccco1	FGF22 binding 43
COCc1[nH]nc2c1C(c1ccc(F)cc1)N(Cc1ccccc1)C2=O (configuration not stated)	HIV Env fusion 77
Cc1ccc(S(=O)(=O)N(C)C[C@@H]2OCCCC[C@@H](C)Oc3ccc(NS(C)(=O)=O)cc3C(=O)N([C@@H](C)CO)C[C@@H]2C)cc1	S100A4 inh HTS 88
COc1ccc(CNc2ncnc3c2[nH]c2cc(OC)c(OC)cc23)cc1	E-selectin induc 67
CC(C)NC(=O)Nc1ccc2c(c1)C(=O)N([C@@H](C)CO)C[C@H](C)[C@H](CN(C)C(=O)c1ccncc1)OCCCC[C@H](C)O2	S100A4 inh HTS 96
C[C@@H]1CCCCO[C@H](CN(C)S(=O)(=O)c2ccc(Cl)cc2)[C@H](C)CN([C@H](C)CO)C(=O)c2cc(NS(=O)(=O)c3ccc(Cl)cc3)ccc2O1	FGF22 binding 30 (no result: S100A4 inh HTS)
Cc1ccccc1S(=O)(=O)N(C)C[C@H]1OCc2ccccc2-c2c(n(C)c3ccccc23)C(=O)N([C@H](C)CO)C[C@@H]1C	none (no result: HIV Env fusion)
CCOC(=O)C1=CC[C@@H](c2ccc(OC)cc2)[C@@H]1C(=O)c1ccccc1	none (no result: E-selectin induc)
O=[N+]([O-])c1cc(C(F)(F)F)ccc1N1CCCC(O)C1 (configuration not stated)	FGF22 binding 43
CN1CCN(C(=O)C[C@H]2CC[C@H]3[C@H](COc4ccc(NC(=O)C5CCCCC5)cc4C(=O)N3C)O2)CC1	none
C[C@@H]1CCCCO[C@@H](CN(C)CC2CCCCC2)[C@@H](C)CN([C@@H](C)CO)C(=O)c2cc(NC(=O)C3CCCCC3)ccc2O1	none
CCCNC(=O)C[C@H]1C[C@H]2c3cc(NC(=O)c4cccnc4)ccc3O[C@H]2[C@@H](CO)O1	none (no result: S100A4 inh HTS)
C[C@H]1CCCCO[C@H](CN(C)C(=O)Nc2ccc(C(F)(F)F)cc2)[C@@H](C)CN([C@@H](C)CO)C(=O)c2cc(NC(=O)c3ccncc3)ccc2O1	HIV Env fusion 56[16.7 µM] (no result: FGF22 binding)
Clc1ccc(-c2cc(COc3ccccc3)on2)cc1	FGF22 binding 43.3 (no result: F508del corr, E-selectin induc)
O=C1CCCCN1CCc1c[nH]c2ccccc12	none (no result: FGF22 binding, F508del corr, S100A4 inh HTS, E-selectin induc)
CCOC(=O)c1c(NC(=O)C(=O)N/N=C/c2ccccc2O)sc2c1CCCCC2	F508del corr 16.4 (no result: HIV Env fusion, E-selectin induc)
COc1cccc(C2=NOC(C(=O)NC3CCCCC3)C2)c1 (configuration not stated)	none (no result: FGF22 binding, F508del corr, S100A4 inh HTS, E-selectin induc)
C[C@H]1CN([C@@H](C)CO)C(=O)Cc2cc(NC(=O)CCC(F)(F)F)ccc2O[C@H]1CN(C)S(=O)(=O)c1ccccc1	none (no result: HIV Env fusion)
c1ccn(-c2ccc(-c3ccn[nH]3)cc2)c1	none
C[C@@H]1CN([C@H](C)CO)C(=O)c2c(c3ccccc3n2C)-c2ccccc2CO[C@H]1CN(C)S(=O)(=O)c1ccccc1	S100A4 inh HTS 131 (no result: HIV Env fusion)
Cc1c2ccccc2cc[n+]1CCCS(=O)(=O)[O-]	none (no result: FGF22 binding, F508del corr, S100A4 inh HTS, E-selectin induc)
CCC(=O)N(C)C[C@H]1Oc2ncc(Br)cc2C(=O)N([C@@H](C)CO)C[C@@H]1C	E-selectin induc 72.6
Cc1ccc(S(=O)(=O)NCC[C@@H]2CC[C@H](NC(=O)C3CCOCC3)[C@H](CO)O2)cc1	none
Cc1ccc(S(=O)(=O)Nc2cccc3c2O[C@H](CN(C)Cc2ccc(Cl)c(Cl)c2)[C@H](C)CN([C@H](C)CO)C3=O)cc1	HIV Env fusion 85[16.7 µM] (no result: FGF22 binding, S100A4 inh HTS)
COc1ccccc1C#Cc1ccc([C@H]2[C@H](C#N)N(C(=O)C3CCCC3)[C@H]2CO)cc1	HIV Env fusion 74[16.7 µM] (no result: FGF22 binding)
COc1cc2cc(CCO)oc(=O)c2cc1OC	HIV Env fusion 65
COc1cccc(N2CCN(C(=O)c3cn(Cc4ccccc4)nc3-c3cccnc3)CC2)c1	F508del corr 15
COc1ccc(NC(=O)N(C)C[C@H]2Oc3ccc(NC(=O)Cc4ccccc4)cc3CC(=O)N([C@@H](C)CO)C[C@H]2C)cc1	none (no result: FGF22 binding, S100A4 inh HTS)
CC(=O)N1CCN(C(=O)COc2ccccc2C(=O)Nc2ccccc2)CC1	FGF22 binding 43.1
CN(C)C(=O)C[C@H]1CC[C@H]2[C@@H](COC[C@H](O)CN2CC2CCCC2)O1	none (no result: HIV Env fusion)
COc1ccc(CCNC(=O)C2CCN(Cc3nc(-c4ccccc4C)oc3C)CC2)cc1OC	HIV Env fusion 56.8 (no result: FGF22 binding, F508del corr, S100A4 inh HTS, E-selectin induc)
O=C(C[C@H]1C[C@@H]2c3cc(NC(=O)Nc4ccccc4)ccc3O[C@@H]2[C@@H](CO)O1)NCc1cccnc1	none (no result: S100A4 inh HTS)
C/C(=N\NC(=O)c1cc(C(C)C)[nH]n1)c1ccco1	E-selectin induc 27.0 (no result: F508del corr)
CC(C)(C)OC(=O)C[C@H]1C/C=C\C[C@H](CC(=O)N[C@H](CO)Cc2ccccc2)C(=O)N[C@H](Cc2ccccc2)COC1=O	S100A4 inh HTS 108 (no result: HIV Env fusion)
COc1ccc(S(=O)(=O)Nc2ccc3c(c2)CC(=O)N([C@H](C)CO)C[C@H](C)[C@H](CN(C)S(=O)(=O)c2c(C)noc2C)O3)cc1	HIV Env fusion 57[16.7 µM]
CCCCc1nnc(NC(=O)C2CCCO2)s1 (configuration not stated)	none (no result: FGF22 binding, F508del corr, S100A4 inh HTS, E-selectin induc)
O=Cc1ccc(-n2cc(C=O)c3ccccc32)cc1	FGF22 binding 43 (no result: E-selectin induc)
CC(C)NC(=O)Nc1cccc2c1O[C@H](CN(C)Cc1ccc(Cl)c(Cl)c1)[C@@H](C)CN([C@@H](C)CO)C2=O	E-selectin induc 53
COc1ccc(CCC(C)NCc2ccc(Cl)c(Cl)c2)cc1 (configuration not stated)	HIV Env fusion 81 (no result: E-selectin induc)
O=C(N/N=C/c1ccc(Br)s1)c1ccncc1	none (no result: E-selectin induc)
CCCCCCCn1c2c(c(=N)c3c1CCC3)CCCC2	HIV Env fusion 72
N#Cc1c(N)nc(SCc2ccccn2)c(C#N)c1-c1cccs1	HIV Env fusion 56 (no result: FGF22 binding, F508del corr, S100A4 inh HTS, E-selectin induc)
Cc1oc(-c2ccc3ccccc3c2)nc1CN(C)C(C)c1ccncn1 (configuration not stated)	FGF22 binding 44 (no result: E-selectin induc)

Assay outcomes (PubChem)
